Efflux pump mplx: inhibitors of Candida efflux pumps in yeast, primary screen, S. cerevisiae, Nile Red, multiplex; 330,000 compounds, 0.44% hits; AID 485275, 2010; S. cerevisiae Candida pump triplex; inhibition, % at 10 µM;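 active = plate passing quality check with inhibition over a set limit, or well fluorescence over plate mean plus 4 SD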;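 note: Nile Red retained in pooled yeast measured as flow cytometry median fluorescence; 0% = buffer negative control and 100% = Enniatin B positive control; higher means more Nile Red kept so more efflux inhibition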
SR-BI DiI inh: inhibitors of SR-BI mediated HDL lipid uptake, primary screen, ldlA[mSR-BI] cells, fluorescence, single point | ldlA[mSR-BI] CHO cells, DiI-HDL uptake fluorescence, 3 h | 320,000 compounds, 0.96% hits | Scavenger receptor class B member 1 (Mus musculus), Q61009 | AID 488896, 2010 | inhibition, % at 12.5 µM;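 active = mean replicate inhibition of at least 70% and a set share of replicates each scoring 70 or more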;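 note: 0% = median of neutral control wells and 100% = median of positive control wells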
Target sequence (Q61009 whole entry, looked up): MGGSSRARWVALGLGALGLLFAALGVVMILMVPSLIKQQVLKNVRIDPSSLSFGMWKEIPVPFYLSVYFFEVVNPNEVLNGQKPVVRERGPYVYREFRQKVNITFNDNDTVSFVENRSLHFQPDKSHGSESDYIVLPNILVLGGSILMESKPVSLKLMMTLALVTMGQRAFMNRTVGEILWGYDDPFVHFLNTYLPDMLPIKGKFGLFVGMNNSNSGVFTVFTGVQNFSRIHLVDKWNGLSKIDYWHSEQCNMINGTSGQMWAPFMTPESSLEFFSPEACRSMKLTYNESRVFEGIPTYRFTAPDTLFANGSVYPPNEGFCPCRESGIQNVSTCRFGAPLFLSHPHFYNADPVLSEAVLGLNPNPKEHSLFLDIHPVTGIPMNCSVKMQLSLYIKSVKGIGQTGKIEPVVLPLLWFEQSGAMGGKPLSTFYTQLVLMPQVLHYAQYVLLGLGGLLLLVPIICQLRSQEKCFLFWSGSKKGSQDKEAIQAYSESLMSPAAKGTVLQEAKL
CaV13 ICDI inh: Primary screen for inhibitors of IQ motif and Ca2+-dependent inactivation inhibitor domain binding in CACNA1D, Förster resonance energy transfer in living cells, …. inhibition, % at 12.3 µM. HEK cells, CFP/YFP FRET ICDI-IQ, plate reader, 10 min; percent FRET-ratio fall versus neutral wells. 340,000 compounds, 0.098% hits;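 active = mean replicate inhibition of at least 30% and at least 1% of replicates passing that level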;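 note: 0% = median of the neutral control wells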
SR-BI DiI-HDL act: activators of SR-BI mediated DiI-HDL uptake, primary screen, ldlA[mSR-BI] CHO cells, DiI fluorescence; 320,000 compounds, 0.096% hits; 3 h; 100 = double the neutral-control signal; activation, % at 12.5 µM; AID 504775, 2011;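 active = mean replicate activation of at least 60% and every replicate at or above 60%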;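 note: 0% = median plate neutral-control signal and 100% = twice that signal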
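system = CHO ldlA[mSR-BI] cells, LDL receptor-null, SR-BI overexpressing | medium = Ham's F12 with 0.5% BSA, HEPES 25 mM, pH 7.4 | probe or stimulus = DiI-HDL 10 µg/mL | compound dosing = single-point compound dose | incubation = compound exposure 3 h, 37 °C | technique = DiI fluorescence, bottom read | read-out = cell-associated DiI fluorescence as measure of HDL uptake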
FN deposition inh: inhibitors of fibronectin matrix deposition, primary screen, AH1F cells, Alexa488-fibronectin fluorescence, plate reader; AH1F fibroblasts, overnight; inhibition, % at 12.6 µM; 350,000 compounds, 0.086% hits; AID 743247, 2014;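 active = mean inhibition across replicates of 30% or more, regardless of how many single replicates reach that level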;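 note: positive control wells lacked labelled fibronectin entirely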
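Material: AH1F fibroblast monolayer depositing Alexa488-labelled fibronectin into matrix | Input: 10000 AH1F cells/well | Medium: DMEM plus 2% serum, read in PBS | Reagent: Alexa488-fibronectin, 24 nM final in well | Compound dosing: One dose per compound, pinned | Schedule: 1 h adhesion, overnight exposure | Measured by: Fluorescence at 485 nm excitation, 525 nm emission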
* hit, by the source's call; / = no result shown; + = active, no number. Hits are enriched below; roughly 1.2% of the tested compounds scored in any of these assays.

SMILES	Efflux pump mplx	SR-BI DiI inh	CaV13 ICDI inh	SR-BI DiI-HDL act	FN deposition inh
O=C1/C(=C/c2c[nH]c3ccccc23)CCC/C1=C\c1c[nH]c2ccccc12	1	89*	-7	-89	-7
COc1ccccc1NC(=O)c1ccc2[nH]c(C)c(C)c2c1	0	81*	-3	-81	/
COc1ccccc1-c1nc2s/c(=C\c3cccs3)c(=O)n2n1	0	-13	-5	13	6
CN(C(=O)C(C)(C)C)c1ccc(OCC(=O)N2CCc3ccccc3C2)cc1	0	95*	-4	-95	3
O=S(=O)(NCC(c1ccc2c(c1)OCO2)N1CCOCC1)c1ccc(Cl)cc1 (configuration not stated)	0	-21	-7	21	-3
C/C(CC(=O)Nc1ccc(Cl)c(C(F)(F)F)c1)=N\NC(=O)c1cc2ccccc2cc1O	-1	112*	-5	-112	-3
CC(=O)c1cccc(NC(=O)/C=C/c2ccc(S(=O)(=O)N3CCOCC3)cc2)c1	0	72*	-15	-72	-7
O=C(c1ccccc1)N1CCN(c2ccc(NCc3ccc4c(c3)OCO4)cc2)CC1	0	9	56*	-9	5
CCOC(=O)C(NC(=O)CC)(Nc1ccc(S(N)(=O)=O)cc1)C(F)(F)F (configuration not stated)	0	/	-5	/	6
O=C(NCc1ccco1)c1ccc(S(=O)(=O)N2CCCc3ccccc32)cc1	0	76*	-5	-76	3
COc1ccc(-c2ccc3c(c2)C2CC3CCN2C(=O)OCc2ccccc2)cc1 (configuration not stated)	/	-12	-3	12	+
Cc1cc(NC(=O)c2cc3cccc([N+](=O)[O-])c3[nH]2)ccc1F	0	77*	-4	-77	7
Cc1cc([N+](=O)[O-])nn1CC(=O)N/N=C/c1ccccc1O	0	/	-17	/	13
CO[C@H]1CN(C)C(=O)c2cc(NC(=O)CC(F)(F)F)ccc2OC[C@H](C)NC[C@@H]1C	/	/	/	/	-5
COc1ccc(N(C(=O)CCl)C(C(=O)NCCc2ccccc2)c2cccs2)cc1Cl (configuration not stated)	0	-12	-5	12	34*
CN(C(=O)COC(=O)c1ccc(S(=O)(=O)N2CCOCC2)cc1)c1ccccc1	0	-70	-6	70*	5
CCOc1ccc(CCNC(=O)c2nnn(CC(=O)Nc3ccc(OC)cc3)c2N)cc1OCC	0	41	-3	-41	0
Cc1ccc([N+](=O)[O-])cc1N=Nc1c(-c2ccc([N+](=O)[O-])cc2)[nH]n(C(N)=S)c1=O	/	80*	/	-80	/
COc1ccc(C(=O)Nc2ccc3c(c2)OC[C@@H](C)NC[C@H](C)[C@@H](OC)CN(C)C3=O)cc1	/	/	/	/	1
COc1ccc(CC(=O)O/N=C(\N)c2ccc(Br)cc2)cc1OC	0	-5	-6	5	-12
CC1(C)Cc2c(cnn2-c2ccccc2)C(=O)/C1=N\NC(=O)c1ccccc1N	0	75*	/	-75	/
Cc1c(CCOC(=O)C23CC4CC(CC(C4)C2)C3)sc[n+]1Cc1ccccc1	0	-25	-5	25	-9
CCc1nc(SCC(=O)c2ccccc2)c2ccccc2n1	0	10	39*	-10	-12
O=S(=O)(NCCN1CCCC1)c1ccc(Cl)cc1	0	7	-5	-7	-2
O=C(C1CCC1)N1CCN(c2cccc(C(F)(F)F)c2)CC1	0	13	-21	-13	-4
SMILES	Efflux pump mplx	SR-BI DiI inh	CaV13 ICDI inh	SR-BI DiI-HDL act	FN deposition inh
CNC(=O)C[C@@H]1CC[C@H]2[C@@H](COc3ccc(NC(=O)NC(C)C)cc3C(=O)N2C)O1	/	/	/	/	-1
Cc1ccc2cccc(Oc3ncnc4sc(C)c(C)c34)c2n1	0	77*	-2	-77	10
CO[C@@H]1CN(C)C(=O)c2ccc(NS(=O)(=O)c3ccc(F)cc3)cc2OC[C@@H](C)NC[C@@H]1C	/	/	/	/	-1
Cc1cc(C)nc(SCC(=O)N/N=C/c2cc(C)n(-c3ccccc3C)c2C)n1	0	85*	-9	-85	/
Oc1ccccc1/C=N/NC(=S)NC1CC2CCC1C2 (configuration not stated)	0	76*	-13	-76	-1
O=[N+]([O-])c1ccc(Oc2ccc(S(=O)(=O)N3CCOCC3)cc2)cc1	0	/	-4	/	2
COc1ccccc1NC(=O)Nc1nc(CC(=O)NCc2c(F)cccc2F)cs1	0	72*	/	-72	8
CCn1c2ccccc2c(=O)c2ccccc21	0	11	+	-11	22
COc1ccc(-c2ccc3c(c2)[C@@H]2[C@@H](CCN2C(=O)c2cnccn2)[C@H](CO)N3)cc1	/	/	/	/	-4
COc1ccccc1NC(=O)c1cc(-c2ccc(OC)c(OC)c2)nc2ccccc12	/	52	-3	-52	2
O=C1c2cccc3cccc(c23)C(=O)N1CCN1CCN(C(=S)Nc2ccccc2)CC1	0	72*	-6	-72	/
CCC(=O)N1C[C@H](C)[C@H](OC)CN(C)C(=O)c2cc(NC(=O)c3cc(C)on3)ccc2OC[C@@H]1C	/	/	/	/	-5
O=C1/C(=C\c2cccc(O)c2O)SC(=S)N1Cc1ccccc1	0	133*	-5	-133	22
CCC(=O)Nc1ccc2c(c1)C(=O)N(C)[C@@H]1CC[C@@H](CC(=O)N3CCCCC3)O[C@@H]1CO2	/	/	/	/	-4
CCCNC(=O)N(C)C[C@H]1Oc2cc(C#Cc3ccccn3)ccc2S(=O)(=O)N([C@@H](C)CO)C[C@H]1C	/	/	/	/	5
Cc1cc(NC(=O)/C(C#N)=C/c2ccco2)n(-c2ccccc2)n1	0	32	1	-32	-33
CCCCOC(=O)c1ccc(-c2ccc(/C=N/NC(=S)NCC)o2)cc1	0	88*	-5	-88	-7
CN(C)C(=O)c1cc2c(c(-c3cccc(C4=CCCCC4)c3)n1)[C@H](CCO)N([S@@](=O)C(C)(C)C)C2	/	/	/	/	-8
CN(C)C(=O)c1ccc(-c2ccc3c(c2)[C@@H]2[C@@H](CCN2C(=O)c2ccc(F)cc2)[C@H](CO)N3C)cc1	/	/	/	/	31*
CS(=O)(=O)N1CC2(C1)[C@@H](c1ccccc1)[C@@H](CO)N2CC1CCCC1	/	/	/	/	-14
O=C(Nc1cccc(S(=O)(=O)NC2=NCCCCC2)c1)c1cc(-c2ccccc2)nc2ccccc12	0	77*	-2	-77	8
COc1ccc(C(=O)Nc2cccc(-c3ccc(N4CCOCC4)nn3)c2)cc1OC	0	75*	-7	-75	2
CO[C@H]1CN(C)C(=O)c2ccc(NC(=O)c3ccc(F)cc3)cc2OC[C@H](C)N(C(C)=O)C[C@H]1C	/	/	/	/	-7
COc1ccc2c3c(n(C)c2c1)[C@@H](CO)N(C(=O)C1CCCC1)CC31CN(C(=O)Nc2cccc(F)c2)C1	/	/	/	/	28
CC(C)NC(=O)Nc1cccc2c1O[C@H](CN(C)C(=O)OC(C)(C)C)[C@@H](C)CN(C)C2=O	/	/	/	/	-3

Source: PubChem BioAssay (several laboratories)
